Reference: ChEMBL document CHEMBL3259548, “Design, synthesis and biological evaluation of novel isoniazid derivatives with potent antitubercular activity” (Eur J Med Chem, 2014)
Converted amounts (≈) assume the structure as drawn.

Tests used:
[1] = system: Mycobacterium tuberculosis; assay: Antitubercular activity against Mycobacterium tuberculosis H37Rv ATCC 27294 by BACTEC 960 assay; format: functional
[2] = Octanol-water partition co-efficient, log P of the compound by shake-flask method; format: physicochemical
Vero = assay: Cytotoxicity against african green monkey Vero cells after 48 hrs by MTT assay; format: cell-based; conditions: Chlorocebus sabaeus
[3] = Selectivity index, ratio of IC50 for african green monkey Vero cells to MIC for Mycobacterium tuberculosis H37Rv ATCC 27294; format: toxicity, cell-based; conditions: read-out: Selectivity Index
Outline: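 Vero cells were seeded at ~4×10^5 cells/mL and grown 48 h at 37 °C in 5% CO2. […] MTT 0.5 mg/mL was added for 2 h and formazan dissolved in DMSO, with absorbance read at 570 nm to give IC50. SI = IC50 / H37Rv MIC (IC99).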

NNC(=O)c1ccncc1N
MIC [1]: 9.86 µM (≈ 1.5 µg/mL)

CC(=O)NNC(=O)c1ccncc1
MIC [1]: 44.6 µM (≈ 8 µg/mL)

O=C(NNS(=O)(=O)c1ccc([N+](=O)[O-])cc1)c1ccncc1
MIC [1]: 186 µM (≈ 60 µg/mL)

O=C(NNS(=O)(=O)c1ccccc1)c1ccncc1
MIC [1]: 10.8 µM (≈ 3 µg/mL)

C/C(=N/NC(=O)c1ccncc1)c1cccc(CN2CCNCC2)c1O
MIC [1]: 8.61 µM (≈ 3.04 µg/mL)

N/C(COc1ccc(Cl)cc1)=N\NC(=O)c1ccncc1
MIC [1]: 10.2 µM (≈ 3.12 µg/mL)

O=C(NNC(=O)c1ccncc1)c1ccncc1
MIC [1]: 33 µM (≈ 8 µg/mL)

Cc1ccccc1OC/C(N)=N/NC(=O)c1ccncc1
MIC [1]: 44 µM (≈ 12.5 µg/mL)

CCCCCCCCC(=O)NNC(=O)c1ccncc1
MIC [1]: 0.09 µM (≈ 0.025 µg/mL)

Cc1cccc(OC/C(N)=N/NC(=O)c2ccncc2)c1
MIC [1]: 11 µM (≈ 3.12 µg/mL)

Cc1ccc(OC/C(N)=N/NC(=O)c2ccncc2)cc1
MIC [1]: 22 µM (≈ 6.25 µg/mL)

N/C(COc1cccc(Cl)c1)=N\NC(=O)c1ccncc1
MIC [1]: 10.2 µM (≈ 3.12 µg/mL)

C/C(=N\NC(=O)c1ccncc1)c1cccc(CN(C)C)c1O
MIC [1]: 2.29 µM (≈ 0.715 µg/mL)

CCCCN(CCCC)Cc1cccc(/C(C)=N/NC(=O)c2ccncc2)c1O
MIC [1]: 4.43 µM (≈ 1.76 µg/mL)

C/C(=N\NC(=O)c1ccncc1)c1cccc(CN2CCCCC2)c1O
MIC [1]: 4.61 µM (≈ 1.62 µg/mL)

C/C(=N\NC(=O)c1ccncc1)c1cccc(CN2CCCC2)c1O
MIC [1]: 2.2 µM (≈ 0.745 µg/mL)

C/C(=N\NC(=O)c1ccncc1)c1cccc(CN2CCOCC2)c1O
MIC [1]: 3.57 µM (≈ 1.27 µg/mL)

C/C(=N\NC(=O)c1ccncc1)c1cccc(CN(c2ccccc2)c2ccccc2)c1O
MIC [1]: 0.56 µM (≈ 0.244 µg/mL)

C/C(=N\NC(=O)c1ccncc1)c1cccc(CN2CCN(C)CC2)c1O
MIC [1]: 3.36 µM (≈ 1.23 µg/mL)

C/C(=N\NC(=O)c1ccncc1)c1cccc(CN(Cc2ccccc2)Cc2ccccc2)c1O
MIC [1]: 1.3 µM (≈ 0.604 µg/mL)

C/C(=N\NC(=O)c1ccncc1)c1cccc(CN2CCN(c3cc4c(cc3F)c(=O)c(C(=O)O)cn4C3CC3)CC2)c1O
MIC [1]: 1.26 µM (≈ 0.754 µg/mL)

CCn1cc(C(=O)O)c(=O)c2cc(F)c(N3CCN(Cc4cccc(/C(C)=N/NC(=O)c5ccncc5)c4O)C(C)C3)c(F)c21 (configuration not stated)
MIC [1]: 0.9 µM (≈ 0.557 µg/mL)

C/C(=N\NC(=O)c1ccncc1)c1cccc(CN2CCN(c3ccccn3)CC2)c1O
MIC [1]: 0.88 µM (≈ 0.379 µg/mL)

CCCCCCCCCCCCNNC(=O)c1ccncc1
MIC [1]: 0.164 µM (≈ 0.0501 µg/mL)

O=C(NNCc1ccco1)c1ccncc1
MIC [1]: 69.1 µM (≈ 15 µg/mL)

Nc1ccc(S(=O)(=O)NNC(=O)c2ccncc2)cc1
MIC [1]: 2050 µM (≈ 600 µg/mL)

O=C(N/N=C(\CO)C(O)C(O)C(O)CO)c1ccncc1 (configuration not stated)
MIC [1]: 0.2 µM (≈ 0.0599 µg/mL)

CNC1C(OC2C(OC3C(O)C(O)C(NC(=N)N)C(O)C3NC(=N)N)OC(C)C2(O)/C=N\NC(=O)c2ccncc2)OC(CO)C(O)C1O (configuration not stated)
MIC [1]: 0.214 µM (≈ 0.15 µg/mL)

Cc1cc(C(=O)NN)ccn1
MIC [1]: 5.2 µM (≈ 0.786 µg/mL)

CCc1cc(C(=O)NN)ccn1
MIC [1]: 21.1 µM (≈ 3.49 µg/mL)

CCCc1cc(C(=O)NN)ccn1
MIC [1]: 55.2 µM (≈ 9.89 µg/mL)

COc1cc(C(=O)NN)ccn1
MIC [1]: 153 µM (≈ 25.6 µg/mL)

CCOc1cc(C(=O)NN)ccn1
MIC [1]: 450 µM (≈ 81.5 µg/mL)

NNC(=O)c1ccnc(N)c1
MIC [1]: 14.5 µM (≈ 2.21 µg/mL)

CC(=O)Nc1cc(C(=O)NN)ccn1
MIC [1]: 2150 µM (≈ 418 µg/mL)

CC(=O)NCc1cc(C(=O)NN)ccn1
MIC [1]: 243 µM (≈ 50.6 µg/mL)

CCN(CC)c1cc(C(=O)NN)ccn1
MIC [1]: 717 µM (≈ 149 µg/mL)

NNC(=O)c1ccnc(Cl)c1
MIC [1]: 392 µM (≈ 67.3 µg/mL)

NNC(=O)c1ccnc(I)c1
MIC [1]: 254 µM (≈ 66.8 µg/mL)

NNC(=O)c1ccnc([N+](=O)[O-])c1
MIC [1]: 371 µM (≈ 67.6 µg/mL)

NNC(=O)c1ccnc(-c2ccccc2)c1
MIC [1]: 50 µM (≈ 10.7 µg/mL)

NNC(=O)c1ccnc(Cc2ccccc2)c1
MIC [1]: 38.5 µM (≈ 8.75 µg/mL)

C=Cc1cc(C(=O)NN)ccn1
MIC [1]: 35 µM (≈ 5.71 µg/mL)

Cc1ccc(C)n1NC(=O)c1ccncc1
MIC [1]: 46.5 µM (≈ 10 µg/mL)

CC(O)(NNC(=O)c1ccncc1)C(=O)O (configuration not stated)
MIC [1]: 0.266 µM (≈ 0.0599 µg/mL)

O=C(NNC(O)C(Cl)(Cl)Cl)c1ccncc1 (configuration not stated)
MIC [1]: 0.141 µM (≈ 0.0401 µg/mL)

CC(C)(C#N)NNC(=O)c1ccncc1
MIC [1]: 0.294 µM (≈ 0.06 µg/mL)

O=CNNC(=O)c1ccncc1
MIC [1]: 18.2 µM (≈ 3 µg/mL)

CCCCCC/C=N/NC(=O)c1ccncc1
MIC [1]: 0.129 µM (≈ 0.0301 µg/mL)

C/C=C/CCCCCCC/C=N/NC(=O)c1ccncc1
MIC [1]: 0.522 µM (≈ 0.15 µg/mL)

CCCCCCCCCC/C=N/NC(=O)c1ccncc1
MIC [1]: 1.04 µM (≈ 0.3 µg/mL)

CCC(CC)=NNC(=O)c1ccncc1
MIC [1]: 0.097 µM (≈ 0.0199 µg/mL)

CCCCC/C(C)=N/NC(=O)c1ccncc1
MIC [1]: 0.129 µM (≈ 0.0301 µg/mL)

CC1CCC(=NNC(=O)c2ccncc2)CC1 (configuration not stated)
MIC [1]: 0.303 µM (≈ 0.0701 µg/mL)

CC(C)COc1ccc(/C=N/NC(=O)c2ccncc2)cc1
MIC [1]: 0.673 µM (≈ 0.2 µg/mL)

CC(C)CCOc1ccc(/C=N/NC(=O)c2ccncc2)cc1
MIC [1]: 0.161 µM (≈ 0.0501 µg/mL)

CCN(CC)c1ccc(/C=N/NC(=O)c2ccncc2)cc1
MIC [1]: 2.02 µM (≈ 0.6 µg/mL)

CC(=O)C/C(C)=N/NC(=O)c1ccncc1
MIC [1]: 3.65 µM (≈ 0.8 µg/mL)

O=C(N/N=C/C(O)C(O)C(O)CO)c1ccncc1 (configuration not stated)
MIC [1]: 0.186 µM (≈ 0.0501 µg/mL)

CC(C)/C=N\NC(=O)c1ccncc1
MIC [1]: 0.523 µM (≈ 0.1 µg/mL)

CC(=O)Nc1ccc(/C=N\NC(=O)c2ccncc2)cc1
MIC [1]: 0.283 µM (≈ 0.0799 µg/mL)

CC(C)CNNC(=O)c1ccncc1
MIC [1]: 0.517 µM (≈ 0.0999 µg/mL)

CCC(C)NNC(=O)c1ccncc1 (configuration not stated)
MIC [1]: 2.07 µM (≈ 0.4 µg/mL)

CCC(CC)NNC(=O)c1ccncc1
MIC [1]: 14.5 µM (≈ 3 µg/mL)

O=C(NNC1CCCCC1)c1ccncc1
MIC [1]: 22.8 µM (≈ 5 µg/mL)

CC1CCCC(NNC(=O)c2ccncc2)C1 (configuration not stated)
MIC [1]: 17.1 µM (≈ 4 µg/mL)

CC1CCC(NNC(=O)c2ccncc2)CC1 (configuration not stated)
MIC [1]: 21.4 µM (≈ 5 µg/mL)

O=Cc1cccc(/C=N/NC(=O)c2ccncc2)c1
MIC [1]: 0.28 µM (≈ 0.0709 µg/mL)
logP [2]: 1.33
IC50 (Vero): > 200 µM
selectivity ratio [3]: > 724

O=Cc1ccc(/C=N/NC(=O)c2ccncc2)cc1
MIC [1]: 0.24 µM (≈ 0.0608 µg/mL)
logP [2]: 1.32
IC50 (Vero): > 200 µM
selectivity ratio [3]: > 844

O=C(N/N=C/c1cccc(CO)c1)c1ccncc1
MIC [1]: 0.47 µM (≈ 0.12 µg/mL)
logP [2]: 0.902
IC50 (Vero): > 200 µM
selectivity ratio [3]: > 425

O=C(N/N=C/c1ccc(CO)cc1)c1ccncc1
MIC [1]: 0.27 µM (≈ 0.0689 µg/mL)
logP [2]: 0.731
IC50 (Vero): > 200 µM
selectivity ratio [3]: > 729

O=C(NN=C1CCCC1)c1ccncc1
MIC [1]: 0.2 µM (≈ 0.0406 µg/mL)
logP [2]: 0.22
IC50 (Vero): > 190 µM
selectivity ratio [3]: > 965

O=C(NN=C1CCC(c2ccccc2)CC1)c1ccncc1 (configuration not stated)
MIC [1]: 0.27 µM (≈ 0.0792 µg/mL)
logP [2]: 1.97
IC50 (Vero): > 200 µM
selectivity ratio [3]: > 733

COC(=O)c1ccc(/C=N/NC(=O)c2ccncc2)cc1
MIC [1]: 1.06 µM (≈ 0.3 µg/mL)
logP [2]: 1.32

O=C(N/N=C/c1ccc(Oc2ccccc2)cc1)c1ccncc1
MIC [1]: 0.95 µM (≈ 0.301 µg/mL)
logP [2]: 3.7

CCCCCCCCCC(=O)NNC(=O)c1ccncc1
MIC [1]: 0.38 µM (≈ 0.111 µg/mL)
logP [2]: 3.46
IC50 (Vero): > 75 µM
selectivity ratio [3]: > 530

CCCCCC(C)C(=O)NNC(=O)c1ccncc1 (configuration not stated)
MIC [1]: 3.04 µM (≈ 0.801 µg/mL)
logP [2]: 2.09

O=C(NNC1CCC(c2ccccc2)CC1)c1ccncc1 (configuration not stated)
MIC [1]: 0.44 µM (≈ 0.13 µg/mL)
logP [2]: 2.83
IC50 (Vero): > 200 µM
selectivity ratio [3]: > 454

NNC(=O)c1ccnc(NN)c1
MIC [1]: 0.42 µM (≈ 0.0702 µg/mL)
logP [2]: -0.541
IC50 (Vero): > 200 µM
selectivity ratio [3]: > 478

O=C(NNC(=O)C(O)C(O)C(O)CO)c1ccncc1 (configuration not stated)
MIC [1]: 0.501 µM (≈ 0.143 µg/mL)

CCN(CC)CN(C)c1ccc(/C=N/NC(=O)c2ccncc2)cc1
MIC [1]: 0.236 µM (≈ 0.0801 µg/mL)

O=C(NNC(=O)C(O)C(OC1OC(CO)C(O)C(O)C1O)C(O)CO)c1ccncc1 (configuration not stated)
MIC [1]: 0.346 µM (≈ 0.155 µg/mL)

N/C(COc1ccc([N+](=O)[O-])cc1)=N/NC(=O)c1ccncc1
MIC [1]: 19.8 µM (≈ 6.25 µg/mL)

C/C(=N/NC(=O)c1ccncc1)c1cccc(CN2CCN(Cc3ccccn3)CC2)c1O
MIC [1]: 0.87 µM (≈ 0.387 µg/mL)

C/C(=N/NC(=O)c1ccncc1)c1cccc(CN2CCN(Cc3ccc(F)cn3)CC2)c1O
MIC [1]: 2.04 µM (≈ 0.944 µg/mL)

NNC(=O)c1ccnc(F)c1
MIC [1]: 2.58 µM (≈ 0.4 µg/mL)

Cc1cnccc1C(=O)NN
MIC [1]: 1320 µM (≈ 200 µg/mL)

NNC(=O)c1ccnc(Br)c1
MIC [1]: 69.4 µM (≈ 15 µg/mL)

C/C=N/NC(=O)c1ccncc1
MIC [1]: 0.245 µM (≈ 0.04 µg/mL)

CCN(CC)Cc1cccc(/C(C)=N\NC(=O)c2ccncc2)c1O
MIC [1]: 3.93 µM (≈ 1.34 µg/mL)

CC(C)=NNC(=O)c1ccncc1
MIC [1]: 0.113 µM (≈ 0.02 µg/mL)

O=C(NN=C1CCCCC1)c1ccncc1
MIC [1]: 0.028 µM (≈ 0.00608 µg/mL)

CC(C)NNC(=O)c1ccncc1 [IPRONIAZID]
MIC [1]: 2.23 µM (≈ 0.4 µg/mL)

NNC(=O)c1ccncc1 [ISONIAZID]
MIC [1]: 0.146 µM (≈ 0.02 µg/mL)
logP [2]: -0.851
IC50 (Vero): > 200 µM
selectivity ratio [3]: > 686
